The nature of series [1]: melting temperature; fluorescence melt of hairpins on a sequencing array, two-state fit, raised by 9.35 °C to match UV melts. The note with it: sodium 0.088 M. Summed up: (§1)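 To match UV melts, fitted temperatures were raised by 9.35 °C. These fits were bootstrapped two-state models that gave melting temperature and folding enthalpy, combined by inverse variance over four replicates. The input was normalised Cy3 fluorescence of library hairpins with annealed Cy3 and quencher oligos on a sequenced MiSeq flow cell, imaged in 50 mM Na-HEPES pH 8.0, 25 mM NaCl in 2.5 °C steps up to 60 °C.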

Series [2] can be described thus: folding enthalpy; higher = less favourable; fluorescence melt of hairpins on a sequencing array, two-state fit. The note with it: sodium 0.088 M. Summed up:
as §1

With GGTACCCGAAAGGGAACC (((.(((....))).))), the Tm in series [1] came to 59.7 °C. Further, the folding enthalpy in series [2] was -26.8 kcal/mol.
As to GGGTATGGAAACGTATCC ((.((.(....).)).)), the Tm in series [1] was 30.5 °C. Also, in series [2], the folding enthalpy was -19.8 kcal/mol.
For GCCGACGAAAGTCACGGC ((((((....)))..))), the Tm in series [1] was 53.1 °C. The folding enthalpy in series [2] is -26.8 kcal/mol.
Take GTAGATGCGAAAGCATAC (((..(((....)))))): the Tm in series [1] stood at 31.1 °C. The folding enthalpy in series [2] was -11.9 kcal/mol.
On to GCTGAGCGAAAGCACTGC ((.(.((....)).).)), for which the Tm in series [1] turned out to be 49.5 °C. Besides, in series [2], the folding enthalpy is -20 kcal/mol.
For GCCATCGAAAGATTAGGC ((((((....)))..))), the Tm in series [1] worked out at 43.4 °C. Besides, the folding enthalpy in series [2] was -30.7 kcal/mol.
The matching figures for GAGTAGCGAAAGCTGCTC (((.(((....))).))): 60.1 °C and -36.6 kcal/mol.
In the case of GCGATGCGAAAGCCTCGC ((((.((....)).)))), the Tm in series [1] was 64.6 °C. The folding enthalpy in series [2] is -40.3 kcal/mol.
As to TAACGGAAACGTTA (((((....))))), the Tm in series [1] came out at 41.3 °C. For the same sequence, in series [2], the folding enthalpy is -18.4 kcal/mol.
As to GGCCACGAAAGTGGTGCC ((((((....)))..))), in series [1], the Tm amounted to 49.9 °C. In addition, the folding enthalpy in series [2] is -12.7 kcal/mol.
Turning to GATCAAAACTTGATC ((((((...)))))), the Tm in series [1] was found to be 41.7 °C. Also, the folding enthalpy in series [2] was -27.6 kcal/mol.
Regarding GGACACGAAAGTGCTTCC ((((((....)))..))), in series [1], the Tm stood at 40.4 °C. Moreover, the folding enthalpy in series [2] is -20.4 kcal/mol.
Consider GGTAGAGGAAACTCTACC (((((((....))))))), for which the Tm in series [1] was 57.8 °C. Besides, in series [2], the folding enthalpy is -46.8 kcal/mol.
Turning to GTGTGGAAACACAC (((((....))))), the Tm in series [1] came out at 60.6 °C. Also, in series [2], the folding enthalpy is -25.8 kcal/mol.
The matching figures for GCGAACTCTCGC ((((....)))): 46.8 °C and -24.8 kcal/mol.
For GATGGGGGAAACCTCATC ((((.((....)).)))), the Tm in series [1] was 46.3 °C. Moreover, the folding enthalpy in series [2] was -28.4 kcal/mol.
Regarding CGGGGTCGGAAACGACCG (((..(((....)))))), the Tm in series [1] was found to be 51.9 °C. The folding enthalpy in series [2] is -7.49 kcal/mol.
For the sequence GCCAAGGGAAACCTTGAC (.(((((....))))).), the Tm in series [1] was 39.6 °C. Also, the folding enthalpy in series [2] was -20.6 kcal/mol.
On to GATCACCGAAAGGTATC (((.(((....)))))), for which the Tm in series [1] is 34.1 °C. The folding enthalpy in series [2] is -15.8 kcal/mol.
Turning to GCACCAGGAAACTGGCAC (..((((....))))..), the Tm in series [1] is 23.9 °C. The folding enthalpy in series [2] is -11.6 kcal/mol.
In the case of GATTGGGGAAACTCGATC (((.(.(....).).))), in series [1], the Tm was determined as 30 °C. Also, the folding enthalpy in series [2] was -15.4 kcal/mol.
Regarding GATCTCTTGGAGATC ((((((...)))))), the Tm in series [1] worked out at 54.4 °C. For the same sequence, the folding enthalpy in series [2] is -37.8 kcal/mol.
As for GTGACAGGAAACTGCCAC (((.(((....))).))), the Tm in series [1] is 46.8 °C. The folding enthalpy in series [2] is -33 kcal/mol.
Consider GCGATCATCGC ((((...)))), for which the Tm in series [1] was 49.6 °C. Moreover, in series [2], the folding enthalpy is -19.5 kcal/mol.
As for GAAGTCGGAAACAACTTC (((((.(....).))))), in series [1], the Tm came out at 33.4 °C. The folding enthalpy in series [2] was -27.2 kcal/mol.
The matching figures for GATCAAGGGCTTGATC ((((((....)))))): 46.7 °C and -34.6 kcal/mol.
Regarding GGAATTGGAAACAATCCC ((.((((....)))).)), in series [1], the Tm amounted to 35.6 °C. For the same sequence, in series [2], the folding enthalpy is -20.1 kcal/mol.
As for GTCGGGGGAAACCCCAAC ((.((((....)))).)), in series [1], the Tm was found to be 38.5 °C. In series [2], the folding enthalpy is -16.1 kcal/mol.
Consider GTCCACGAAAGTGAGGAC ((((((....)))..))), for which, in series [1], the Tm is 46.4 °C. For the same sequence, in series [2], the folding enthalpy was -21.9 kcal/mol.
Turning to GTATGGCGAAAGCCCTAC (((.(((....))).))), the Tm in series [1] turned out to be 37.8 °C. Also, the folding enthalpy in series [2] was -18.4 kcal/mol.
In the case of GCCCAGAAATGGGC (((((....))))), the Tm in series [1] was 63.1 °C. In addition, the folding enthalpy in series [2] is -33.9 kcal/mol.
Take GATCGTGGTAACGATC ((((((....)))))): in series [1], the Tm is 66.1 °C. Besides, the folding enthalpy in series [2] was -39.2 kcal/mol.
As to GATCAGACACCTGATC ((((((....)))))), the Tm in series [1] was determined as 47.1 °C. Also, the folding enthalpy in series [2] is -34.1 kcal/mol.
For GCATGGGGAAACCCATAC (.(((((....))))).) the same measures were 36.5 °C and -15.6 kcal/mol.
On to GTGGGTGCGAAAGCACAC (((..(((....)))))), for which the Tm in series [1] amounted to 64.2 °C. Also, the folding enthalpy in series [2] is -17.5 kcal/mol.
Take GCTATGCGAAAGCAGGGC ((..(((....)))..)): the Tm in series [1] is 54.8 °C. In addition, the folding enthalpy in series [2] is -22.2 kcal/mol.
For GCTACACGAAAGTGGAGC (((.(((....))).))) the same measures were 67 °C and -43.5 kcal/mol.
As for GACAAAGGAAACCTTGTC (((((.(....).))))), the Tm in series [1] turned out to be 36.4 °C. The folding enthalpy in series [2] was -29.5 kcal/mol.
On to GAACTCACGAAAGTGTTC (((..(((....)))))), for which, in series [1], the Tm was 29.2 °C. The folding enthalpy in series [2] is -14.3 kcal/mol.
GATCTGAAACCAGATC ((((((....)))))): in series [1], the Tm was 43 °C. Also, in series [2], the folding enthalpy was -29.7 kcal/mol.
With GCCTACGGAAACGTGGGC (((.(((....))).))), in series [1], the Tm came out at 58.6 °C. For the same sequence, the folding enthalpy in series [2] is -39.2 kcal/mol.
The matching figures for GATCGTAATCACGATC ((((((....)))))): 53.2 °C and -45.7 kcal/mol.
For GGTTAGCGAAAGCTACC (((.(((....)))))), in series [1], the Tm worked out at 53.3 °C. Also, the folding enthalpy in series [2] was -17.2 kcal/mol.
For GGTACCACGAAAGTGACC (((..(((....)))))) the same measures were 30.1 °C and -13.4 kcal/mol.
As to GCAAGGCGAAAGCCTGC (((.(((....)))))), the Tm in series [1] came out at 66.5 °C. Further, in series [2], the folding enthalpy is -19.8 kcal/mol.
Regarding GATCCCACCCGGGATC ((((((....)))))), in series [1], the Tm came to 60 °C. Further, in series [2], the folding enthalpy is -41.1 kcal/mol.
For GGAAAAACGAAAGTTTCC (((..(((....)))))) the same measures were 35.6 °C and -14.9 kcal/mol.
For GGATACGAAAGTATCTCC ((((((....)))..))) the same measures were 46.2 °C and -13.3 kcal/mol.
For GTAGGGCCGAAAGGCTAC (((..(((....)))))) the same measures were 35 °C and -9.3 kcal/mol.
On to GATCCACCCCTGGATC ((((((....)))))), for which the Tm in series [1] was determined as 49.9 °C. In addition, the folding enthalpy in series [2] is -37.2 kcal/mol.
Consider CGTACGGAAACGTAGACG ((((((....)))..))), for which the Tm in series [1] is 36.6 °C. Also, the folding enthalpy in series [2] is -17 kcal/mol.
For GTTTATCGAAAGATTAAC (((.(((....))).))) the same measures were 33.5 °C and -28.9 kcal/mol.
As for GTGAGAACGAAAGTTCAC (((..(((....)))))), in series [1], the Tm was determined as 43.9 °C. Besides, the folding enthalpy in series [2] was -18 kcal/mol.
Consider GCACTGGGAAACCAGTAC (.(((((....))))).), for which the Tm in series [1] was 38.1 °C. The folding enthalpy in series [2] is -14.9 kcal/mol.
For GTCTCTCGAAAGAGGAC (((.(((....)))))) the same measures were 45.1 °C and -24.2 kcal/mol.
Take GATCGGTTAACCGATC ((((((....)))))): the Tm in series [1] is 58.8 °C. The folding enthalpy in series [2] is -47.3 kcal/mol.
Turning to GATCCAGTTGTGGATC ((((((....)))))), the Tm in series [1] is 50.4 °C. Besides, the folding enthalpy in series [2] was -38.6 kcal/mol.
Regarding GAGTGGACGAAAGTCCTC (((..(((....)))))), the Tm in series [1] was found to be 36 °C. In addition, in series [2], the folding enthalpy is -9.72 kcal/mol.
For the sequence GTAATGAAAATTAC (((((....))))), the Tm in series [1] amounted to 34.1 °C. Also, in series [2], the folding enthalpy was -15.6 kcal/mol.
For GATCCAGTCGTGGATC ((((((....)))))), the Tm in series [1] amounted to 52.8 °C. Besides, the folding enthalpy in series [2] is -35.9 kcal/mol.
On to GTTGACGAAAGTCGTAAC ((((((....)))..))), for which the Tm in series [1] amounted to 32.9 °C. Also, the folding enthalpy in series [2] is -11.1 kcal/mol.
GTAGTGCGAAAGCAGTAC (((.(((....))).))): the Tm in series [1] came to 58.2 °C. Moreover, the folding enthalpy in series [2] is -31.2 kcal/mol.
Take GTCCGTGGAAACGTGGAC ((((..(....)..)))): the Tm in series [1] came to 45.4 °C. The folding enthalpy in series [2] was -21.5 kcal/mol.
For GATCAGGGAAACCCGATC ((((.((....)).)))) the same measures were 43 °C and -26.1 kcal/mol.
On to GTGGCCGGAAACGGTCGC (.(.(((....))).).), for which, in series [1], the Tm worked out at 53.4 °C. The folding enthalpy in series [2] was -39.5 kcal/mol.
As for GCTTAGCGAAAGCGCAGC (((..((....))..))), in series [1], the Tm worked out at 46.9 °C. In addition, the folding enthalpy in series [2] was -17.6 kcal/mol.
Consider GTCTGGGGAAACCCGGAC (((.(((....))).))), for which, in series [1], the Tm is 55.5 °C. For the same sequence, in series [2], the folding enthalpy was -39.6 kcal/mol.
Take GCATTGGAAACAATGC ((((((....)))))): the Tm in series [1] was 57.7 °C. In series [2], the folding enthalpy is -39.4 kcal/mol.
The matching figures for GTTTTTGGAAACAAAAAC (((((((....))))))): 51.5 °C and -41.9 kcal/mol.
Take GGAGTCGGAAACGACCCC ((.((((....)))).)): in series [1], the Tm worked out at 54.4 °C. The folding enthalpy in series [2] was -15.2 kcal/mol.
Regarding GTCAGGCCGAAAGGCGAC (((..(((....)))))), the Tm in series [1] was determined as 46.9 °C. In series [2], the folding enthalpy is -18 kcal/mol.
For GTCACAGGAAACTATGAC ((((.((....)).)))) the same measures were 32 °C and -20.1 kcal/mol.
Regarding GACTAAGGAAACCTAGTC (((((.(....).))))), the Tm in series [1] worked out at 35.6 °C. Also, the folding enthalpy in series [2] was -25.7 kcal/mol.
The matching figures for GGCCCGCGAAAGCGAGCC (((.(((....))).))): 67.2 °C and -31.3 kcal/mol.

The values above are taken from the array DNA melting data of Ke et al. (doi:10.1101/2024.01.08.574731).
